Here are results for 97 compounds from ChEMBL document CHEMBL4513216, “Probing the Open Global Health Chemical Diversity Library for Multistage-Active Starting Points for Next-Generation Antimalarials” (ACS Infect Dis, 2020).

Structures are written as SMILES.

This data set can be described thus: Toxicity liver stage against HepG2, at 10uM. Type of data set: cell-based. Set-up: test concentration 10 uM, cell line HepG2-A16-CD81EGFP. The note with it: human, HepG2-A16-CD81EGFP cells; read-out: INHIBITION
In short, it runs like this: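 Uninfected HepG2-A16-CD81EGFP cells, 3 × 10^3 per well, 1536-well, plated on prespotted compound at 10 μM final, parasite-free screening media added to match infected plates; puromycin 10 μM positive, DMSO 0.5% negative; run in parallel with 48 h PbLuc assay at 37 °C, 5% CO2; viability by CellTiter-Glo luminescence, normalized to controls.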
As to `COCCO[C@H]1CCN(c2ccc(C)nn2)[C@H]1Cc1cccnc1`, the cytotoxicity at 10 µM stood at 1.53%. The result for `Cc1cnn(CCNCc2ccccc2Oc2cccnc2)c1` reads 6.33%; that for `Cc1ccn(-c2cncc(C(N)=O)c2)n1`, 0.0642%; that for `Cc1ccc(CN2Cc3c(C(=O)N(C)C)nn(C)c3C2)s1`, -12.6%. As to `Cc1cc(CSc2nc(=O)ccn2C(C)C)no1`, the cytotoxicity at 10 µM amounted to 14.9%. The value for `Cc1noc(C2CCC3(CCN(C(=O)C4CCOCC4)CC3)O2)n1` (configuration not stated) was 7.16%.

Regarding `CN(C)CCN1C[C@@H]2CN(C(=O)C3CC=CC3)C[C@@H]2C1=O`, the cytotoxicity at 10 µM is -1.34%. As to `COCC(=O)N1CC[C@@H]2CN(Cc3ccccc3)S(=O)(=O)[C@@H]2CC1`, the cytotoxicity at 10 µM is -0.733%.

With `COc1ccc(OC)c(CCNc2ncc(S(N)(=O)=O)s2)c1`, the cytotoxicity at 10 µM was 3.75%. The value for `CN(C1CCN(c2ccccn2)CC1)S(=O)(=O)c1ccc(F)cc1` was 11.2%; that for `CCN1CCOC(CNc2nccc(OC)n2)C1` (configuration not stated) was -0.572%; that for `Cc1cnn(CC(=O)NCC2CCN(c3cc(Cl)ccc3C)C2)c1` (configuration not stated) was -3.92%.

Turning to `CCC(CC)NC(=O)c1nc2n(n1)-c1ccccc1S(=O)(=O)N2`, the cytotoxicity at 10 µM is 8.3%. The value for `CCCc1nc(N2CCCCC2)c2c(n1)c(C)nn2CC` was 7.46%. In the case of `Cc1ccc(C)c(CS(=O)(=O)Cc2ccn(C)c(=O)c2)c1`, the cytotoxicity at 10 µM amounted to 13.8%.

In the case of `O=C(CC1CC1)NCc1cc(=O)n2c(n1)CN(Cc1ccoc1)CCC2`, the cytotoxicity at 10 µM was -20.6%. The value for `CN(Cc1ccc(F)cc1)C(=O)CN1CCCC(Cn2cncn2)C1` (configuration not stated) was -14.8%.

As to `CC(=O)Nc1nc(CS(=O)(=O)Cc2ccccc2)cs1`, the cytotoxicity at 10 µM is -3.39%. The value for `O=C(Cc1ccc(Cl)s1)Nc1ccc2c(c1)C(=O)NC2=O` was -7.19%; that for `CC(C)NC(=O)c1noc2c1CN(Cc1cnn(C)c1)CC2` was 6.59%. The result for `Cc1cc(F)ccc1OC1(C(=O)O)CCN(Cc2cccnc2)CC1` reads 1.87%; that for `c1cnc(-c2cnc(N3CCCCC3)nc2C2CCCO2)cn1` (configuration not stated), -7.16%; that for `CC(C)CNC(=O)CNC(=O)NC(c1nccs1)C1CC1` (configuration not stated), -6.66%. The value for `CCc1nccn1C1CCCN(C(=O)c2ccc3[nH]nnc3c2)C1` (configuration not stated) was 7.15%.

With `COCCCOC1CN(C(=O)c2[nH]nc3c2CCCC3)C1`, the cytotoxicity at 10 µM was found to be 8.11%. As to `CSCc1cccc(C(=O)N2CCN(CC(C)O)CC2)c1` (configuration not stated), the cytotoxicity at 10 µM is -5.31%. In the case of `N#Cc1cccc(OCCN2CCCC2C(=O)NCC(F)(F)F)c1` (configuration not stated), the cytotoxicity at 10 µM is -5.88%. The value for `O=C(Nc1nncs1)NC1CCN(Cc2ccccc2)C1` (configuration not stated) was -0.397%; that for `COc1ccc(CCCN(C)C(=O)c2cc(C(C)=O)c[nH]2)cc1OC` was 2.24%. The value for `CSCCCNc1ncnc2cccc(F)c12` was 0.721%; that for `Cc1cc(C(=O)N2CCCC(N3CCNC3=O)C2)nn1C(C)(C)C` (configuration not stated) was -1.44%.

On to `CC(NC(=O)N1CCC(OCc2ccccc2)CC1)c1nncn1C` (configuration not stated), for which the cytotoxicity at 10 µM is -1.49%. For the compound `CCSCC(C)NCc1nc(-c2cccnc2)no1` (configuration not stated), the cytotoxicity at 10 µM was -7.66%. The result for `Cc1ccc(C(=O)N2CCC(Oc3ccc(F)cc3F)CC2)c(=O)[nH]1` reads 7.63%; that for `Cc1nc(C)n(CC2CCCN2Cc2ccn(-c3ccccc3)n2)n1` (configuration not stated), -5.01%. `CC(=O)Nc1ccc(Oc2ccc(CN3CCCC3)cc2F)cc1`: the cytotoxicity at 10 µM amounted to 0.9%. The result for `Cc1cc(NC(=O)NCc2cccnc2OC(C)C)n(C)n1` reads 3.2%. In the case of `O=c1cc(CN2CCCC2)nc2n1CCCN(Cc1ccsc1)C2`, the cytotoxicity at 10 µM was -6.44%. The result for `CCn1c(C2CCCN(Cc3cc(OC)cc(OC)c3)C2)nn(C)c1=O` (configuration not stated) reads 0.0264%; that for `O=C(CSc1nnc(N2CCCC2)s1)NC(=O)Nc1ccccc1`, 3.59%; that for `CN1CCN(Cc2c[nH]cn2)CC12CCC(=O)N(CC1CC1)CC2` (configuration not stated), 2.98%. In the case of `CC(C)n1cc(CN(Cc2ccsc2)CC2CCCO2)cn1` (configuration not stated), the cytotoxicity at 10 µM is -7.89%.

Take `Cc1nccn1C1CCCN(C(=O)COC2CCCC2)C1` (configuration not stated): the cytotoxicity at 10 µM is -10.5%. The result for `Cc1oc(CNC(=O)Cc2ccc3ccccc3c2)cc1C(=O)O` reads 3.63%.

Consider `CC(NC(=O)N1CCCC1)c1ccc(S(N)(=O)=O)cc1` (configuration not stated), for which the cytotoxicity at 10 µM is -8.2%. `COc1ccc(-c2cnc(CN3CCCC3Cn3cccn3)o2)cc1` (configuration not stated): the cytotoxicity at 10 µM is -5.71%. The result for `Cc1cc(O)n(-c2ccc3nnc(C)n3n2)n1` reads 9.24%. With `COCCn1ccc(=O)c(OCC(=O)Nc2cccc(C(C)=O)c2)c1C`, the cytotoxicity at 10 µM stood at 4.31%. The result for `NC(=O)CCSc1n[nH]c(-c2ccc3c(c2)CCC3)n1` reads -0.302%; that for `Cc1noc(C2CCC3(CCN(C(=O)c4cnccn4)CC3)O2)n1` (configuration not stated), 7.19%; that for `Cc1ccc2c(c1)OCCN2C(=O)c1ccc(=O)n(C)c1`, -5.88%. Take `CS(=O)(=O)N1CCCC12CCCN(c1nccs1)C2` (configuration not stated): the cytotoxicity at 10 µM was determined as 4.92%. The result for `O=c1[nH]nc(CCCN2CCOCC2)n1Cc1cccc(F)c1` reads 7.04%; that for `CCN(Cc1cc(Br)ccc1F)C(=O)C(C)NC(N)=O` (configuration not stated), 11.6%; that for `CC(C)c1nc(CNC(C(=O)N2CCOCC2)C(C)C)no1` (configuration not stated), 6.43%.

For `Cc1nc(C)n(CC2CCCN(CCOc3cccc(C#N)c3)C2)n1` (configuration not stated), the cytotoxicity at 10 µM is -6.53%.

`CCc1ccccc1CNC(=O)CNC(=O)C(C)(C)C`: the cytotoxicity at 10 µM came to 2.29%.

As for `NC(=O)[C@@H]1Cc2ccccc2CN1S(=O)(=O)N1CCCCCC1`, the cytotoxicity at 10 µM came to 15.6%. In the case of `Cc1ccc(C2CCCCCN2CCCS(C)(=O)=O)o1` (configuration not stated), the cytotoxicity at 10 µM was -4.3%. `Cc1cc(-c2nn(C)c(Cl)c2CN2CCC3(CC2)[C@H](O)C[C@@H]3O)no1`: the cytotoxicity at 10 µM is -5.66%. The result for `O=C(NCC(O)c1ccc(Cl)c(F)c1)NC1CC=CC1` (configuration not stated) reads -2.41%; that for `CCC1CCCCN1C(=O)Cn1nc(-c2ccc(C)s2)cc(N)c1=O` (configuration not stated), 2.64%; that for `Cn1cnc2c1CCN(Cc1cccc(C(=O)N3CCCCC3)c1)C2`, -2.75%. The result for `CC(C)(C)NC(=O)NC(=O)CN1C=Nc2ccccc2S1(=O)=O` reads -8.68%; that for `CCN(Cc1ccoc1)C(=O)c1cc2c(c(S(N)(=O)=O)c1)CCC2`, -4.97%; that for `COCCN1C(=O)C2(CCC(C(=O)Nc3ccccn3)CC2)N=C1C` (configuration not stated), 10.7%. The result for `COCCn1cnc2ccc(NC(=O)c3ccccn3)cc2c1=O` reads -6.81%; that for `Cc1cc(CC(C)NC(=O)COc2ccc(F)cc2F)[nH]n1` (configuration not stated), -49%; that for `Cc1cc(CN2CCC(N(C)Cc3noc(C4CC4)n3)C2)on1` (configuration not stated), 1.54%. Consider `COc1ccc(C(=O)N2CC[C@H](CO)[C@H](O)C2)c(C)c1`, for which the cytotoxicity at 10 µM was -11.5%. The result for `CN(C)S(=O)(=O)N1CCCC(C)(c2ncc(C(N)=O)s2)C1` (configuration not stated) reads -2.36%; that for `CN1CCN(C(=O)c2cccc(OCc3cscn3)c2)CC1`, -6.18%; that for `COc1cc(N2CC3(CCN(c4ncccn4)C3)C2)ncn1`, 9.79%.

For the compound `CS(=O)(=O)CC(=O)N1C[C@H]2CCC[C@@]2(COCc2ccncc2)C1`, the cytotoxicity at 10 µM was -101%. The value for `CCNC(=O)CN(CC)C(=O)c1cc(-c2cccc(Cl)c2)no1` was -9.88%. As for `COCCNS(=O)(=O)c1cccc2c1CN(C(=O)c1cc(C)on1)CC2`, the cytotoxicity at 10 µM came to 1.63%. Consider `COCc1noc(CN2C[C@H](NS(C)(=O)=O)[C@@H](C3CC3)C2)n1`, for which the cytotoxicity at 10 µM was 1.67%. The result for `Cc1ccc(NC(=O)N2CCC(CO)(Nc3ccccc3)CC2)cc1` reads -0.405%. The value for `CC(C)c1nccc([C@H]2C[C@@H]3CCN(Cc4ccoc4)C[C@H]3O2)n1` was -4.45%.

As to `O=C1CN(C(=O)C2CN(c3ccccc3)CCO2)CCN1` (configuration not stated), the cytotoxicity at 10 µM stood at 1.91%. On to `CC(=O)N1CCC(Cc2nccnc2-c2ccnn2C)CC1`, for which the cytotoxicity at 10 µM was -7.3%. As to `Cc1ccccc1C1CCCN1Cc1nc2c(cnn2C)c(=O)[nH]1` (configuration not stated), the cytotoxicity at 10 µM was -12%. The result for `CS(=O)(=O)c1snnc1C1CCN(Cc2cccnc2)CC1` reads -11.2%; that for `CCN1CC(CN(C)Cc2nc(-c3ccc(C)o3)oc2C)CC1=O` (configuration not stated), 5.88%. Turning to `CC(C)C1CN(S(=O)(=O)c2ccc(C#N)cc2)CCS1` (configuration not stated), the cytotoxicity at 10 µM worked out at 6.88%. For `CNC(=O)C1CC2(CCN(C(=O)c3csnn3)CC2)c2ccccc21` (configuration not stated), the cytotoxicity at 10 µM is -154%. The result for `O=C1NCCCc2c1oc1ccc(O)c(CN3CCOCC3)c21` reads 13.3%; that for `NC(=O)C(CNC(=O)Cc1ccc(F)cc1)Cc1ccc(F)cc1` (configuration not stated), 3.02%. The value for `CN1CCN(c2ncnc3c2CCN(c2ncc(F)cn2)CC3)CC1` was 7.61%; that for `O=C1[C@@H]2CN(Cc3ccccn3)C[C@H]2CCN1c1cncnc1` was -115%.

In the case of `CCc1nc(CN2CCN(C(=O)c3csc(C(C)C)n3)CC2)no1`, the cytotoxicity at 10 µM was 11.3%.

Regarding `CC(C)n1nc(Cn2cccn2)c2c1CN(C1CCOC1)C2` (configuration not stated), the cytotoxicity at 10 µM amounted to 6.95%.

In the case of `O=C(O)CCc1cn(C2CCN(c3ncccc3Cl)CC2)nn1`, the cytotoxicity at 10 µM was -49.3%. With `CC(C)c1nn(C)c(N(C)C)c1CNCc1ccc(CO)c(F)c1`, the cytotoxicity at 10 µM was -5.4%.

Consider `COCC1CN(C(=O)c2cccn2C)Cc2cnn(C)c21` (configuration not stated), for which the cytotoxicity at 10 µM was 7.43%. The value for `Cc1cccc(N2CCCN=C2NC(=O)c2cccc(Cl)c2)c1` was 6.39%; that for `CC(C)N1c2sc(-c3ccccc3)nc2CC1C(=O)NCCCO` (configuration not stated) was 7.8%.
